# Results collected from several papers.
# Compare with care: the assays were run in different laboratories.
# Target: Serine/threonine-protein kinase Nek4 (NEK4, Homo sapiens, UniProt P51957)
Structure (SMILES),assay,setting,remaining binding [%]
c1cncc(-c2cccc(Nc3nccc(NC4CCCCC4)n3)c2)c1,"binding, competition with immobilised ligand",10 µM,100
CN(C)c1nccc(-c2cnn3ncccc23)n1,binding,1 µM,98
CCCCN(CCCC)C(=O)CN1C[C@@H](c2cc(OC)c3c(c2)OCO3)[C@H](C(=O)O)[C@H]1CC(C)(C)CCC,"cell-free assay, competition with immobilised ligand",1 µM,93.9
C[C@@H](c1ccc(-n2cnc3c(N)ncnc32)cc1)N1CCc2nn(C)c(Cc3ccccc3)c2C1=O,"binding, competition with immobilised ligand",0.1 µM,82
O=C(c1ccc(Nc2nccc(-c3cc4ccccc4s3)n2)cc1)N1CCC(N2CCCC2)CC1,"binding, competition with immobilised ligand",1 µM,100
O=C(Nc1cccnn1)N1CC(C/C=C/c2cncc(Oc3ccc(C(F)(F)F)cn3)n2)C1,"cell-free assay, competition with immobilised ligand",1 µM,95
COc1cnc(Nc2cccc(S(N)(=O)=O)c2)nc1N1CCN(c2ccccc2)CC1,"binding, competition with immobilised ligand",1 µM,95
C[C@H]1CCN(c2nccc(-c3cnn4ncccc34)n2)C1,binding,1 µM,81
Cn1nc(C(F)(F)F)cc1-c1cnc(N2CCc3cc(S(=O)(=O)Nc4c(F)cc(Cl)cc4F)cc(N4CCCC4=O)c32)nc1,"cell-free assay, competition with immobilised ligand",1 µM,72
O=C(NCC1CCOCC1)c1n[nH]cc1NC(=O)c1c(F)cccc1F,"binding, competition with immobilised ligand",1 µM,78
F[C@@H]1CCN(c2nccc(-c3cnn4ncccc34)n2)C1,binding,1 µM,100
CC1=C(C#N)C(c2ccc3c(c2)c(NC(=O)c2ccccc2C)nn3C)C(C#N)=C(C)N1,"cell-free assay, competition with immobilised ligand",1 µM,100
O=C(NCCCN1CCOCC1)c1ccc(Nc2ncc(Cl)c(-c3ccc(Cl)s3)n2)cc1,"binding, competition with immobilised ligand",1 µM,40
COc1cnc(Nc2cccc(S(N)(=O)=O)c2)nc1N1CCN(c2ccccc2)C(=O)C1,"binding, competition with immobilised ligand",1 µM,79
COc1ccnn2ncc(-c3ccnc(N(C)C)n3)c12,binding,1 µM,86
CN(c1ccnc(CNc2nc(Nc3ccc4c(c3)CC(=O)N4)ncc2C(F)(F)F)n1)S(C)(=O)=O,"cell-free assay, competition with immobilised ligand",1 µM,84
CN(CCCC(F)(F)F)c1nccc(-c2cnn3ncccc23)n1,binding,1 µM,92
O=C(c1ccc(Nc2ncc(Cl)c(-c3ccc(Cl)s3)n2)cc1)N1CCC(N2CCCC2)CC1,"binding, competition with immobilised ligand",1 µM,30
N[C@@H]1CCN(c2nccc(-c3cnn4ncccc34)n2)C1,binding,1 µM,100
C[C@H](c1cccc(C#N)c1)n1cc(Cl)cc(C(N)=O)c1=N,"cell-free assay, competition with immobilised ligand",1 µM,100
FC(F)(F)Oc1cccc(-c2cnc3ccc(-c4ccncc4)nn23)c1,"cell-free assay, competition with immobilised ligand",5 µM,94
